{"source": "paper PMC10947042", "about": "(Chemmedchem, 2022)", "key": {"[1]": {"assay": "Solubility in the buffer solution", "format": "physicochemical"}, "[2]": {"tested_on": "HeLa cells", "assay": "Receptor-mediated endocytosis assay, HeLa cells", "format": "cell-based", "summary_of_the_method": "(§1)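 Cells grown in DMEM/10 % FCS, then serum‑free DMEM for 16 h. Compound added 30 min (final DMSO ≤1 %), then Tfn‑TxR (final 5.0 μg/mL) or EGF‑TxR (final 1.0 μg/mL) as applicable, 10 min at 37 °C. Surface ligand stripped with ice‑cold acid wash (pH 2.8), 4 % PFA fix, DAPI stain, fluorescence microscopy. Quantified as integrated intensity per cell, % of vehicle control.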"}, "[3]": {"tested_on": "dynamin I", "conditions": "read-out: IC50 for dynamin I inhibition; in vitro dynamin I GTPase; cited from earlier work"}, "[4]": {"tested_on": "Swiss 3T3 cells", "assay": "Receptor-mediated endocytosis assay, Swiss 3T3 cells", "format": "cell-based", "summary_of_the_method": "as §1"}, "[5]": {"tested_on": "B104 cells", "assay": "Receptor-mediated endocytosis assay, B104 cells", "format": "cell-based", "summary_of_the_method": "as §1"}, "[6]": {"tested_on": "HER14 cells", "assay": "Receptor-mediated endocytosis assay, HER14 cells", "format": "cell-based", "summary_of_the_method": "as §1"}, "[7]": {"tested_on": "B35 cells", "assay": "Receptor-mediated endocytosis assay, B35 cells", "format": "cell-based", "summary_of_the_method": "as §1"}, "[8]": {"tested_on": "dynamin I", "assay": "Malachite Green GTPase assay, dynamin I", "format": "biochemical, sheep", "conditions": "increasing GTP or phospholipid (PS) concentration, Figure 2", "summary_of_the_method": "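GTP 0.3 mM, PS liposomes ~4 μg/ml (GTP or PS varied). Compound present; 30 min, 37 °C; EDTA stop; malachite green A650 against phosphate standard. Basal subtracted; Michaelis‑Menten and Lineweaver‑Burk fits.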"}, "[9]": {"tested_on": "COS7 cells", "assay": "Receptor-mediated endocytosis assay, COS7 cells", "format": "cell-based", "conditions": "at up to 300 μM", "summary_of_the_method": "as §1"}, "[10]": {"tested_on": "dyn II", "conditions": "read-out: dyn II IC50; cited from earlier work"}, "[11]": {"assay": "Rat blood plasma stability", "format": "in vitro ADME", "conditions": "5 % rat blood plasma, Figure 3E"}, "[12]": {"tested_on": "A431 cells", "assay": "Receptor-mediated endocytosis assay, A431 cells", "format": "cell-based", "conditions": "30 μM, data not shown"}}, "data": [{"smiles": "CCCCCC(=O)Oc1ccc(C=C(C#N)C(=O)NCCCNC(=O)C(C#N)=Cc2ccc(OC(=O)CCCCC)c(OC(=O)CCCCC)c2)cc1OC(=O)CCCCC", "note": "[Compound 8, Hexanoic acid 5‐(2‐{3‐[3‐(3,4‐bis‐hexanoyloxyphenyl)‐2‐cyanoacryloylamino]‐propylcarbamoyl}‐2‐cyanovinyl)‐2‐hexanoyloxyphenyl ester]", "values": [{"measurement": "solubility in the buffer solution / under physiological conditions", "setting": "[1]", "value": "insoluble"}]}, {"smiles": "CC(C)(C)C(=O)Oc1ccc(C=C(C#N)C(=O)NCCCNC(=O)C(C#N)=Cc2ccc(OC(=O)C(C)(C)C)c(OC(=O)C(C)(C)C)c2)cc1OC(=O)C(C)(C)C", "note": "[Compound 9, 2,2‐Dimethylpropionic acid 5‐[2‐(3‐{3‐[3,4‐bis‐(2,2‐dimethylpropionyloxy)phenyl]‐2‐cyanoacryloylamino}propylcarbamoyl)‐2‐cyanovinyl]‐2‐(2,2‐dimethylpropionyloxy)phenyl ester]", "values": [{"measurement": "solubility in the buffer solution / under physiological conditions", "setting": "[1]", "value": "insoluble"}]}, {"smiles": "CC(=O)Oc1ccc(C=C(C#N)C(=O)NCCCNC(=O)C(C#N)=Cc2ccc(OC(C)=O)c(OC(C)=O)c2)cc1OC(C)=O", "note": "[Compound 3, Acetic acid 2‐acetoxy‐5‐(2‐cyano‐2‐{3‐[2‐cyano‐3‐(3,4‐diacetoxyphenyl)acryloylamino]propylcarbamoyl}vinyl)phenyl ester]", "values": [{"measurement": "solubility in the buffer solution / under physiological conditions", "setting": "[1]", "value": "insoluble"}]}, {"smiles": "N#CC(=Cc1ccc(O)c(O)c1)C(=O)NCCCNC(=O)C(C#N)=Cc1ccc(O)c(O)c1", "note": "[Compound 2, 2‐Cyano‐N‐{3‐[2‐cyano‐3‐(3,4‐dihydroxyphenyl)acryloylamino]propyl}‐3‐(3,4‐dihydroxyphenyl)acrylamide]", "values": [{"measurement": "effect on EGF‐TxR uptake (CME)", "setting": "[2]; 100 μM", "value": "no effect on CME"}, {"measurement": "endocytosis block", "setting": "[2]; at up to 300 μM", "value": "largely ineffective"}, {"measurement": "IC50", "setting": "[3]", "value": "1700 ± 2000", "unit": "nM"}, {"measurement": "endocytosis block (TxR‐Tfn uptake)", "setting": "[4]; 100 μM", "value": "essentially complete"}, {"measurement": "endocytosis block", "setting": "[5]; 100 μM, not shown", "value": "essentially complete"}, {"measurement": "endocytosis block", "setting": "[6]; 100 μM, not shown", "value": "essentially complete"}, {"measurement": "endocytosis block", "setting": "[7]; at up to 300 μM", "value": "largely ineffective"}, {"measurement": "mode of dynamin inhibition", "setting": "[8]", "value": "non‐GTP and non‐lipid dependent manner"}, {"measurement": "endocytosis block", "setting": "[9]", "value": "largely ineffective"}, {"measurement": "IC50", "setting": "[10]", "value": 500, "unit": "nM"}]}, {"smiles": "CCC(=O)Oc1ccc(C=C(C#N)C(=O)NCCCNC(=O)C(C#N)=Cc2ccc(OC(=O)CC)c(OC(=O)CC)c2)cc1OC(=O)CC", "note": "[Compound 4, Propionic acid 5‐(2‐{3‐[3‐(3,4‐bis‐propionyloxyphenyl)‐2‐cyanoacryloylamino]propylcarbamoyl}‐2‐cyanovinyl)‐2‐propionyloxyphenyl ester]", "values": [{"measurement": "time until hydrolysis was complete", "setting": "[11]", "value": "≈ 60 min"}, {"measurement": "transferrin and EGF uptake (where applicable)", "setting": "[12]", "value": "inhibited transferrin and EGF uptake"}, {"measurement": "effect on EGF‐TxR uptake (CME)", "setting": "[2]; 30 μM", "value": "marked reduction in CME"}, {"measurement": "transferrin and EGF uptake (where applicable)", "setting": "[4]; 30 μM, data not shown", "value": "inhibited transferrin and EGF uptake"}, {"measurement": "transferrin and EGF uptake (where applicable)", "setting": "[5]; 30 μM, data not shown", "value": "inhibited transferrin and EGF uptake"}, {"measurement": "transferrin and EGF uptake (where applicable)", "setting": "[6]; 30 μM, data not shown", "value": "inhibited transferrin and EGF uptake"}, {"measurement": "transferrin and EGF uptake (where applicable)", "setting": "[7]; 30 μM, data not shown", "value": "inhibited transferrin and EGF uptake"}]}]}
